The term Ki denotes the dissociation constant of the complex between target and ligand, obtained from inhibition or displacement. By inhibition is commonly meant the change of the read-out against control, counted positive when it falls.

For 14 compounds, Ki and inhibition results are on record in ChEMBL document CHEMBL3272188, “Inhibitors of Bacillus subtilis DNA polymerase III. 6-(arylalkylamino)uracils and 6-anilinouracils” (J Med Chem, 1977).

A short description of assay [1]: Inhibition of wild-type Bacillus subtilis DNA polymerase 3-mediated dGTP truncated DNA synthesis assessed as inhibition of incorporation of [3H]TMP. Summed up:
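Pol III truncated DNA synthesis run with dGTP omitted from the reaction. The reported Ki is the inhibitor concentration giving 50% inhibition of enzyme activity.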

In the next assay the test system is Bacillus subtilis. The experiment in a line: Inhibition of wild-type Bacillus subtilis DNA polymerase 3-mediated dGTP truncated DNA synthesis assessed as inhibition of incorporation of [3H]TMP at 1 mM. An outline of the steps:
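Single-concentration test at 1 mM inhibitor in pol III truncated DNA synthesis with dGTP omitted.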

Assay [2] in a line: Inhibition of Bacillus subtilis DNA polymerase 3/azp-12 mutant-mediated dGTP truncated DNA synthesis assessed as inhibition of incorporation of [3H]TMP.

Some results are limits rather than exact numbers.

`O=c1cc(NCc2ccc([N+](=O)[O-])cc2)[nH]c(=O)[nH]1`: in assay [1], the Ki stood at 5.2 µM.

On to `Cc1ccc(Nc2cc(O)nc(O)n2)cc1`, for which the Ki in assay [1] worked out at 20.4 µM. Turning to `CC(=O)Nc1ccc(CNc2cc(=O)[nH]c(=O)[nH]2)cc1`, in assay [1], the Ki was determined as 2300 µM. Regarding `Oc1cc(NCCCc2ccccc2)nc(O)n1`, in assay [1], the inhibition constant Ki was 2000 µM. For `Cc1cccc(Nc2cc(O)nc(O)n2)c1`, the Ki in assay [1] turned out to be 27.5 µM. With `O=c1cc(NCC2CCCCC2)[nH]c(=O)[nH]1`, the inhibition with Bacillus subtilis is less than 10%. `Oc1cc(Nc2ccc3c(c2)CCC3)nc(O)n1`: the Ki in assay [1] was found to be 0.4 µM. Turning to `Oc1cc(NCCCCc2ccccc2)nc(O)n1`, the inhibition in the assay with Bacillus subtilis is less than 10%.

On to `CC(Nc1cc(=O)[nH]c(=O)[nH]1)c1ccccc1` (configuration not stated), for which the inhibition in the assay with Bacillus subtilis is less than 10%. As for `Oc1cc(NCCc2ccccc2)nc(O)n1`, the Ki came out at 31.7 µM in assay [1] and 30 µM in assay [2]. Take `Oc1cc(NCc2ccccc2)nc(O)n1`: the Ki in assay [1] was 2.3 µM; in assay [2], 2.5 µM. Turning to `Oc1cc(Nc2ccccc2)nc(O)n1`, the inhibition in the assay with Bacillus subtilis was less than 10%.

Turning to `Cc1ccc(Nc2cc(O)nc(O)n2)cc1C`, the Ki in assay [1] was 1 µM.

In the case of `Nc1ccc(CNc2cc(=O)[nH]c(=O)[nH]2)cc1`, the Ki in assay [1] is 17 µM; in assay [2], 156 µM.
